The nature of series [1]: folding enthalpy; higher = less favourable; fluorescence melt of hairpins on a sequencing array, two-state fit. Particulars: sodium 0.088 M. In outline:
(§1)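 Folding enthalpy and melting temperature were estimated with bootstrapped two-state fits and combined across four replicates by inverse-variance weighting, with fitted temperatures raised by 9.35 °C to match UV melts. The data were Cy3 fluorescence of library hairpins, with annealed Cy3 and quencher oligos, on a sequenced MiSeq flow cell in 50 mM Na-HEPES pH 8.0, 25 mM NaCl, imaged in 2.5 °C steps up to 60 °C and normalised to pre-quench Cy3 and control constructs.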

Series [2] is described as follows: melting temperature; fluorescence melt of hairpins on a sequencing array, two-state fit, raised by 9.35 °C to match UV melts. As to conditions: sodium 0.088 M. The gist of the method: as §1

Consider GCGAGACGAAAGTCCGC (((.(((....)))))), for which, in series [1], the folding enthalpy is -29.3 kcal/mol. Also, the Tm in series [2] was 67.2 °C.
The like results for GCGAGACTTCGC ((((....)))) were, in that order, -10.4 kcal/mol and 56.6 °C.
Consider GCGAGAGCTCGC ((((....)))), for which the folding enthalpy in series [1] is -12.8 kcal/mol. Further, the Tm in series [2] was found to be 52.5 °C.
For GCGAGAGGAAACTTTCGC ((((.((....)).)))) the same measures were -33.8 kcal/mol and 48.8 °C.
The like results for GCGAGAGGTCGC ((((....)))) were, in that order, -8.36 kcal/mol and 50.9 °C.
As for GCGAGCAGTCGC ((((....)))), the folding enthalpy in series [1] was -26.2 kcal/mol. Further, in series [2], the Tm stood at 52.6 °C.
Consider GCGAGCCGAAAGGCCCGC (((.(((....))).))), for which the folding enthalpy in series [1] was -26.1 kcal/mol. The Tm in series [2] is 67.8 °C.
Turning to GCGAGCGAAAGCTGCCGC ((((((....)))..))), the folding enthalpy in series [1] is -13.1 kcal/mol. The Tm in series [2] amounted to 53.5 °C.
GCGAGCGGTCGC ((((....)))): the folding enthalpy in series [1] is -22.4 kcal/mol. Also, the Tm in series [2] amounted to 52 °C.
For GCGAGGACTCGC ((((....)))) the same measures were -31.9 kcal/mol and 56.1 °C.
On to GCGAGGATCGC ((((...)))), for which the folding enthalpy in series [1] was -23.7 kcal/mol. In series [2], the Tm turned out to be 59.4 °C.
For GCGAGGCATCGC ((((....)))) the same measures were -26.3 kcal/mol and 57.4 °C.
With GCGAGGCGAAAGCGGCGC (((..((....))..))), in series [1], the folding enthalpy is -38.1 kcal/mol. For the same sequence, the Tm in series [2] amounted to 66.8 °C.
For GCGAGGGATCGC ((((....)))) the same measures were -16.6 kcal/mol and 52.1 °C.
For GCGAGGTCGAAAGACCGC (((..(((....)))))) the same measures were -9.59 kcal/mol and 54.3 °C.
GCGAGGTTTCGC ((((....)))): the folding enthalpy in series [1] is -16 kcal/mol. The Tm in series [2] was determined as 49.4 °C.
On to GCGAGTCGAAAGACCCGC (((.(((....))).))), for which the folding enthalpy in series [1] was -48.2 kcal/mol. For the same sequence, in series [2], the Tm came to 57.3 °C.
For GCGAGTGCGAAAGCACGC (((..(((....)))))) the same measures were -9.67 kcal/mol and 59 °C.
For GCGAGTGGAAACATTCGC ((((.((....)).)))) the same measures were -35 kcal/mol and 53.2 °C.
On to GCGAGTGTCGC ((((...)))), for which the folding enthalpy in series [1] is -13.9 kcal/mol. The Tm in series [2] was 47 °C.
The like results for GCGATACATCGC ((((....)))) were, in that order, -27.5 kcal/mol and 55.7 °C.
Consider GCGATACTCGC ((((...)))), for which the folding enthalpy in series [1] was -22.8 kcal/mol. The Tm in series [2] came to 49.3 °C.
The like results for GCGATAGTCGC ((((...)))) were, in that order, -14 kcal/mol and 52.5 °C.
As to GCGATATATCGC ((((....)))), in series [1], the folding enthalpy was -25.9 kcal/mol. Moreover, the Tm in series [2] came out at 55.6 °C.
For the sequence GCGATCCGAAAGGACCGC (((.(((....))).))), the folding enthalpy in series [1] was -36.1 kcal/mol. In addition, the Tm in series [2] was found to be 63.2 °C.
For GCGATCGAAAGATACGC ((((((....))).))) the same measures were -25.5 kcal/mol and 50.1 °C.
The like results for GCGATCGAAAGATAGCGC ((((((....)))..))) were, in that order, -30.8 kcal/mol and 55.5 °C.
For GCGATCGAAAGATTACGC ((((((....)))..))) the same measures were -30.4 kcal/mol and 42 °C.
Turning to GCGATCGAAAGATTCCGC ((((((....)))..))), the folding enthalpy in series [1] is -23.8 kcal/mol. The Tm in series [2] was found to be 33.7 °C.
Consider GCGATCGAAAGATTTCGC ((((((....)))..))), for which the folding enthalpy in series [1] was -26.4 kcal/mol. For the same sequence, the Tm in series [2] was 39.8 °C.
For GCGATCGGAAACGACCGC (((.(((....))).))) the same measures were -48.9 kcal/mol and 55.5 °C.
For GCGATCGGAAACGATTGC ((.((((....)))).)) the same measures were -43.5 kcal/mol and 56.3 °C.
GCGATGAGTCGC ((((....)))): the folding enthalpy in series [1] was -30.5 kcal/mol. Also, in series [2], the Tm is 54.8 °C.
For GCGATGATTCGC ((((....)))) the same measures were -23.3 kcal/mol and 50.9 °C.
The like results for GCGATGCCGAAAGGCCGC (((..(((....)))))) were, in that order, -18 kcal/mol and 59.3 °C.
For GCGATGCGAAAGCAGTGC ((..(((....)))..)) the same measures were -22.7 kcal/mol and 58.3 °C.
Take GCGATGCGAAAGCCGCGC (((..((....))..))): the folding enthalpy in series [1] was -27.7 kcal/mol. The Tm in series [2] turned out to be 64.7 °C.
For GCGATGCGAAAGCCTAGC ((.(.((....)).).)) the same measures were -21.8 kcal/mol and 45 °C.
As to GCGATGCGAAAGCGACGC (((..((....))..))), the folding enthalpy in series [1] is -29.5 kcal/mol. Also, the Tm in series [2] is 65.7 °C.
